Key:
Rattus norvegicus [1] = test: Antiinflammatory activity in rat assessed as inhibition of carrageenan-induced paw edema at 10 mg/kg, po; assay type: functional
Procedure, shortened: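 Rats, six per group, received the drug suspended in 1% CMC orally 30 min before carrageenan; one group served as control. Carrageenan was given as 0.05 mL of 1% w/v in 0.9% saline under the plantar aponeurosis of the right hind paw.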

Mus musculus = test: Analgesic activity in albino mouse inhibition of acetic acid-induced writhing response at 10 mg/kg, po; assay type: functional; set-up: scale not given: the % may be the effect or the level left
Rattus norvegicus [2] = test: Gastrointestinal toxicity in albino rat assessed as ulcerogenic indicates at dose 30 mg/kg, po; settings: in vivo
Gastric mucosa = test: Inhibition of lipid peroxidation assessed as malondialdehyde level per 100 mg of gastric mucosa isolated from albino rat at dose 30 mg/kg, po
[3] = biological target: T1, Prostaglandin G/H synthase 1 (Ovis aries, UniProt P05979); test: Inhibition of ovine COX1 by enzyme-immuno assay
T1 sequence (P05979 whole entry): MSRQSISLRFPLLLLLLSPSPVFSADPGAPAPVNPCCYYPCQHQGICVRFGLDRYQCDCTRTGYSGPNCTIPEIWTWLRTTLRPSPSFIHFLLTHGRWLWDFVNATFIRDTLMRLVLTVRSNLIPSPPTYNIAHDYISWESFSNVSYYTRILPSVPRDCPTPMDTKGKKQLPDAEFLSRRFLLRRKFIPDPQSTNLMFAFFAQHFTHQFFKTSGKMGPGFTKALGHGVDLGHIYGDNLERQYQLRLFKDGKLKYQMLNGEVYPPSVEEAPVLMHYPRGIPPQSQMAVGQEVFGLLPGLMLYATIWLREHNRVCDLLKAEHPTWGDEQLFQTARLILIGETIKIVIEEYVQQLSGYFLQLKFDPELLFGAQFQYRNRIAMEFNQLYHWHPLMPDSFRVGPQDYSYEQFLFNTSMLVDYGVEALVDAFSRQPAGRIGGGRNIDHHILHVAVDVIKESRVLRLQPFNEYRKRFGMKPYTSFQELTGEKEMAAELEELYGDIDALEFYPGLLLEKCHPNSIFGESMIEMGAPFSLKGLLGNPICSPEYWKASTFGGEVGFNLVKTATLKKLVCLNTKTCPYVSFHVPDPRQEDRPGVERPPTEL

`O=C(CCc1nnc(-c2ccccc2)o1)c1ccc(-c2ccccc2)cc1` showed an inhibition in vivo at 10 mg/kg (Rattus norvegicus [1]) of 43.7%, an Activity (Mus musculus) of 51.3% and a UI (Rattus norvegicus [2]) of 0.4. It also gave an MDA content at 30 mg/kg (Gastric mucosa) of 4.3 nmol MDA/100 mg tissue.
In the case of `COc1ccc(-c2nnc(CCC(=O)c3ccc(-c4ccccc4)cc3)o2)cc1`, the IC50 [3] is reported as 52.3 µM, the inhibition in vivo at 10 mg/kg (Rattus norvegicus [1]) is reported as 59.4% and the Activity (Mus musculus) is reported as 51.3%. For the same compound, the MDA content at 30 mg/kg (Gastric mucosa) was 6.1 nmol MDA/100 mg tissue.
With `COc1ccc(-c2nnc(CCC(=O)c3ccc(-c4ccccc4)cc3)o2)cc1OC` the IC50 [3] was 54.1 µM, the inhibition in vivo at 10 mg/kg (Rattus norvegicus [1]) was 62.5% and the Activity (Mus musculus) was 57.3%. For the same compound, the MDA content at 30 mg/kg (Gastric mucosa) was 4.9 nmol MDA/100 mg tissue.
`O=C(CCc1nnc(-c2ccccc2Cl)o1)c1ccc(-c2ccccc2)cc1` was tested, and the inhibition in vivo at 10 mg/kg (Rattus norvegicus [1]) was 46.8%, the Activity (Mus musculus) was 66.1% and the UI (Rattus norvegicus [2]) was 0.5. For the same compound, the MDA content at 30 mg/kg (Gastric mucosa) was 5.7 nmol MDA/100 mg tissue.
`CC(=O)Oc1ccccc1-c1nnc(CCC(=O)c2ccc(-c3ccccc3)cc2)o1` showed an inhibition in vivo at 10 mg/kg (Rattus norvegicus [1]) of 43.7%, an Activity (Mus musculus) of 56.3% and a UI (Rattus norvegicus [2]) of 0.7. It also gave an MDA content at 30 mg/kg (Gastric mucosa) of 5.8 nmol MDA/100 mg tissue.
For `O=C(CCc1nnc(COc2ccccc2)o1)c1ccc(-c2ccccc2)cc1`, the inhibition in vivo at 10 mg/kg (Rattus norvegicus [1]) was 53.1%, the Activity (Mus musculus) was 55.8% and the UI (Rattus norvegicus [2]) was 0.6. The MDA content at 30 mg/kg (Gastric mucosa) was 5.8 nmol MDA/100 mg tissue.
With `O=C(CCc1nnc(Cc2ccccc2)o1)c1ccc(-c2ccccc2)cc1` the inhibition in vivo at 10 mg/kg (Rattus norvegicus [1]) was 50%, the Activity (Mus musculus) was 54.1% and the UI (Rattus norvegicus [2]) was 0.5. It also gave an MDA content at 30 mg/kg (Gastric mucosa) of 5.8 nmol MDA/100 mg tissue.
`O=C(CCc1nnc(COc2ccc3ccccc3c2)o1)c1ccc(-c2ccccc2)cc1` showed an IC50 [3] of 48.4 µM, an inhibition in vivo at 10 mg/kg (Rattus norvegicus [1]) of 59.4% and an Activity (Mus musculus) of 68.6%. For the same compound, the MDA content at 30 mg/kg (Gastric mucosa) was 5.9 nmol MDA/100 mg tissue.
In the case of `O=C(O)CCC(=O)c1ccc(-c2ccccc2)cc1` [FENBUFEN], the IC50 [3] is reported as 3.9 µM, the inhibition in vivo at 10 mg/kg (Rattus norvegicus [1]) is reported as 56.3% and the Activity (Mus musculus) is reported as 54.1%. For the same compound, the MDA content at 30 mg/kg (Gastric mucosa) was 6.8 nmol MDA/100 mg tissue.
In the case of `O=C(CCc1nnc(-c2ccc(F)cc2)o1)c1ccc(-c2ccccc2)cc1`, the inhibition in vivo at 10 mg/kg (Rattus norvegicus [1]) is reported as 53.1%, the Activity (Mus musculus) is reported as 72.5% and the UI (Rattus norvegicus [2]) is reported as 0.6. For the same compound, the MDA content at 30 mg/kg (Gastric mucosa) was 4.6 nmol MDA/100 mg tissue.
`O=C(CCc1nnc(-c2ccc(Cl)cc2)o1)c1ccc(-c2ccccc2)cc1` gave an inhibition in vivo at 10 mg/kg (Rattus norvegicus [1]) of 53.1%, an Activity (Mus musculus) of 61.9% and a UI (Rattus norvegicus [2]) of 0.6. The MDA content at 30 mg/kg (Gastric mucosa) was 5.8 nmol MDA/100 mg tissue.
Work on `O=C(O)Cc1ccccc1Nc1c(Cl)cccc1Cl` [DICLOFENAC] yielded an inhibition in vivo at 10 mg/kg (Rattus norvegicus [1]) of 65.6%, an Activity (Mus musculus) of 70.3% and an MDA content at 30 mg/kg (Gastric mucosa) of 8.9 nmol MDA/100 mg tissue.
`Cc1ccc(-c2nnc(CCC(=O)c3ccc(-c4ccccc4)cc3)o2)cc1` gave an inhibition in vivo at 10 mg/kg (Rattus norvegicus [1]) of 50%, an Activity (Mus musculus) of 45.1% and a UI (Rattus norvegicus [2]) of 0.5. The MDA content at 30 mg/kg (Gastric mucosa) was 5.8 nmol MDA/100 mg tissue.
`O=C(CCc1nnc(-c2ccc([N+](=O)[O-])cc2)o1)c1ccc(-c2ccccc2)cc1` showed an IC50 [3] of 42.6 µM, an inhibition in vivo at 10 mg/kg (Rattus norvegicus [1]) of 56.2% and an Activity (Mus musculus) of 45.8%. The MDA content at 30 mg/kg (Gastric mucosa) was 4.3 nmol MDA/100 mg tissue.

From ChEMBL document CHEMBL1153620 (Eur J Med Chem, 2009)
